The values below come from PMC3421229 (International Journal of Biological Sciences, 2012).

The test system of one experiment is gypsy moth. Conditions: cited from earlier work.
Experiment [1] concerns the target T1, LdisPBP2 (Lymantria dispar, UniProt O16106).
T1 sequence (O16106 21-165): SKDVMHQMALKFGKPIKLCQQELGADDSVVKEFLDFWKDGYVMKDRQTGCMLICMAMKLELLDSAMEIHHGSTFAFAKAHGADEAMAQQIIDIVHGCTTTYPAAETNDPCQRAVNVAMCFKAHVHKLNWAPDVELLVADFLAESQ
The experiment is described as follows: competitive fluorescence binding assay with 1-NPN as probe, LdisPBP2. The gist of the method:
(§1)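 N-terminally His-tagged recombinant PBP was expressed in E. coli BL21(DE3) (0.25 mM IPTG, 18°C overnight), then purified by Ni-resin and gel filtration. 2 μM protein plus 2 μM 1-NPN in 50 mM Tris-HCl pH 7.3 or 50 mM Na2HPO4-citric acid pH 5.5, at 25°C; ex 337 nm, em 370–470 nm. Competitors (1 mM methanol stock) at 2–20 μM. IC50 = half-maximal fluorescence reduction; Ki = IC50/(1+[1-NPN]/K1-NPN). Triplicates.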

In experiment [2] the target is T2, LdisPBP1 (Lymantria dispar, UniProt O16105).
T2 sequence (O16105 20-162): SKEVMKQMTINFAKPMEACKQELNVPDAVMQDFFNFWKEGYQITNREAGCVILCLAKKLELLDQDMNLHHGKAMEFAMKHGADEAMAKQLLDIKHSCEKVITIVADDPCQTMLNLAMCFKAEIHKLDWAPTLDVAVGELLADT
The experiment is described as follows: competitive fluorescence binding assay with 1-NPN as probe, LdisPBP1. Put shortly: as §1

For experiment [3], the target named is T1, LdisPBP2. The experiment is described as follows: fluorescence titration of 1-NPN with LdisPBP2. It counts as binding. Conditions: dissociation constant of the LdisPBP2/1-NPN complex. Put shortly:
(§2)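 Recombinant His-tagged PBP from E. coli, Ni-resin and gel-filtration purified. A 2 μM protein solution in 50 mM Tris-HCl pH 7.3 or 50 mM Na2HPO4-citric acid pH 5.5 was titrated with 1-NPN (1 mM methanol stock) to 1–20 μM final. 25°C; excitation 337 nm, emission 370–470 nm, 10 nm slits. Kd calculated from the binding curve; three independent measurements.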

For experiment [4], the target named is T2, LdisPBP1. The experiment is described as follows: fluorescence titration of 1-NPN with LdisPBP1. It counts as binding. The following applies: dissociation constant of the LdisPBP1/1-NPN complex. The gist of the method: as §2
For the next experiment, the system named is male L.dispar. The experiment is described as follows: initial field experiment, attraction of male moths. It counts as in vivo, Lymantria dispar. Conditions: initial field experiment (data not shown).
The test system of another experiment is PBP1. The following applies: cited from earlier work.
Where [5] appears, read: PBP2[Ki(μM)] pH5.5, pH 5.5, n=3, 2 μM protein and 1-NPN.
The mark [6] stands for this setting: PBP2[Ki(μM)] pH7.3, pH 7.3, n=3, 2 μM protein and 1-NPN.
Where [7] appears, read: PBP1[Ki(μM)] pH5.5, pH 5.5, n=3, 2 μM protein and 1-NPN.
[8] abbreviates: PBP1[Ki(μM)] pH7.3, pH 7.3, n=3, 2 μM protein and 1-NPN.

The Ki is a dissociation constant, usually derived from enzyme kinetics or from competition with a known ligand. Lower therefore signals a stronger hold on the target. In general, Kd refers to the equilibrium constant for the complex coming apart. A lower Kd goes with a tighter complex.

For `OCCCCC1OC12CC2` (stereo not shown) [OXP2, 4-(1-oxaspiro[2.2]pent-2-yl)butan-1-ol], the “effect on the pheromone” value with gypsy moth is “enhanced that of pheromone”. Further, the Ki at LdisPBP2 [1] (setting [5]) amounted to 5.14 ± 0.06 µM; on LdisPBP2 [1] (setting [6]) it was 2.46 ± 0.02 µM; on LdisPBP1 [2] (setting [7]), 6.33 ± 0.18 µM; on LdisPBP1 [2] (setting [8]), 2.99 ± 0.08 µM.

`c1ccc(Nc2cccc3ccccc23)cc1` [1-NPN, N-phenyl-1-naphthylamine]: the Kd at LdisPBP2 [3] (pH 5.5) was found to be 8740 ± 2050 nM; on LdisPBP2 [3] (pH 7.3), 2030 ± 420 nM; at LdisPBP1 [4] (pH 5.5), 1710 ± 200 nM; on LdisPBP1 [4] (pH 7.3), 1770 ± 310 nM.

Take `O=Cc1ccccc1O` [Sal, Salicylaldehyde]: the Ki at LdisPBP2 [1] (setting [5]) was 6.06 ± 0.06 µM; on LdisPBP2 [1] (setting [6]), 5.32 ± 0.07 µM; at LdisPBP1 [2] (setting [7]), 3.05 ± 0.01 µM; at LdisPBP1 [2] (setting [8]) it was 2.93 ± 0.02 µM. The “attraction of male L.dispar compared with (+)-D alone” value with male L.dispar was “reverse”.

With `CCCCCCCCCCC1OC12CC2` (stereo not shown) [OXP1, 2-decyl-1-oxaspiro[2.2]pentane], the “effect on the pheromone” value in the experiment on gypsy moth is recorded as “inhibited the effect of the pheromone”. Also, the inhibition constant Ki is 1.88 ± 0.02 µM on LdisPBP2 [1] (setting [5]), 1.85 ± 0.02 µM on LdisPBP2 [1] (setting [6]), 0.68 ± 0.01 µM on LdisPBP1 [2] (setting [7]) and 1.87 ± 0.01 µM at LdisPBP1 [2] (setting [8]).

In the case of `CCCCCCCCCC[C@H]1O[C@H]1CCCCC(C)C` [(-)-disparlure], in the experiment on PBP1, the “binding preference of PBP1 for pheromone enantiomers” value is “preferentially bound”.

Regarding `O=C(CCCCC(=O)OCC1CCC2OC2C1)OCC1CCC2OC2C1` (stereo not shown) [Bis, Bis(3,4-epoxycyclohexylmethyl) adipate], the Ki was determined as 3.54 ± 0.01 µM at LdisPBP2 [1] (setting [5]), 1.97 ± 0.01 µM on LdisPBP2 [1] (setting [6]), 2.2 ± 0.01 µM at LdisPBP1 [2] (setting [7]) and 3.25 ± 0.02 µM at LdisPBP1 [2] (setting [8]). Besides, in the experiment with male L.dispar, the “attraction of male L.dispar compared with (+)-D alone” value is given as “reverse”.
